Laboratory results taken from ChEMBL document CHEMBL1154674, “Synthesis and evaluation of three 18F-labeled aminophenylbenzothiazoles as amyloid imaging agents” (J Med Chem, 2009).
Blank lines part the entries; values can stand above or below the molecule they belong to.

Experiments:
Assay type in all cases: ADME, organism-based, Macaca mulatta
[1] = Drug level in normal rhesus monkey pons assessed as standard uptake value at 81.2 MBq, iv after 6 mins by microPET; settings: in vivo, 0.1 h
[2] = Drug level in normal rhesus monkey pons assessed as standard uptake value at 81.2 MBq, iv after 175 mins by microPET; settings: in vivo
[3] = Drug level in normal rhesus monkey parietal cortex assessed as standard uptake value at 81.2 MBq, iv after 57.5 mins by microPET; settings: in vivo
[4] = Drug level in normal rhesus monkey parietal cortex assessed as standard uptake value at 81.2 MBq, iv after 145 mins by microPET; settings: in vivo
[5] = Drug level in normal rhesus monkey parietal cortex assessed as standard uptake value at 81.2 MBq, iv after 175 mins by microPET; settings: in vivo
[6] = Drug level in normal rhesus monkey white matter assessed as standard uptake value at 81.2 MBq, iv after 32.5 mins by microPET; settings: in vivo
[7] = Drug level in normal rhesus monkey white matter assessed as standard uptake value at 81.2 MBq, iv after 175 mins by microPET; settings: in vivo
[8] = Drug level in normal rhesus monkey thalamus assessed as standard uptake value at 81.2 MBq, iv after 1.5 mins by microPET; settings: in vivo, 0.025 h
[9] = Drug level in normal rhesus monkey cerebellum assessed as standard uptake value at 81.2 MBq, iv after 115 mins by microPET; settings: in vivo
In short: (§1)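 One normal rhesus monkey, each tracer given iv via the vena saphena (81.2, 96.3 or 109.4 MBq), with 1 day between tracer injections. Dynamic brain μPET over 180 min used frames of 5 × 60 s, 5 × 120 s, 9 × 300 s and 12 × 600 s. Images were reconstructed by filtered back projection with a RAMP filter. Regional time-activity curves were expressed as SUV.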

[10] = Drug level in normal rhesus monkey frontal cortex assessed as standard uptake value at 81.2 MBq, iv after 10 mins by microPET; settings: in vivo
In short: (§2)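 Single normal rhesus monkey; each tracer given iv via the vena saphena, with 1 day between tracer injections. Dynamic μPET ran 180 min (5×60 s, 5×120 s, 9×300 s, 12×600 s). Images were reconstructed by filtered back projection with a RAMP filter. Regional time-activity curves were expressed as SUV.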

[11] = Drug level in normal rhesus monkey frontal cortex assessed as standard uptake value at 81.2 MBq, iv after 12 mins by microPET; settings: in vivo, 0.2 h; in short: as §2
[12] = Drug level in normal rhesus monkey parietal cortex assessed as standard uptake value at 96.3 MBq, iv after 115 mins by microPET; settings: in vivo
[13] = Drug level in normal rhesus monkey thalamus assessed as standard uptake value at 96.3 MBq, iv after 1.5 mins by microPET; settings: in vivo, 0.025 h
[14] = Drug level in normal rhesus monkey thalamus assessed as standard uptake value at 96.3 MBq, iv after 14 mins by microPET; settings: in vivo
[15] = Drug level in normal rhesus monkey thalamus assessed as standard uptake value at 96.3 MBq, iv after 105 mins by microPET; settings: in vivo, 1.75 h
[16] = Drug level in normal rhesus monkey pons assessed as standard uptake value at 96.3 MBq, iv after 22.5 mins by microPET; settings: in vivo, 0.375 h
[17] = Drug level in normal rhesus monkey pons assessed as standard uptake value at 96.3 MBq, iv after 47.5 mins by microPET; settings: in vivo
[18] = Drug level in normal rhesus monkey pons assessed as standard uptake value at 96.3 MBq, iv after 57.5 mins by microPET; settings: in vivo
[19] = Drug level in normal rhesus monkey cerebellum assessed as standard uptake value at 96.3 MBq, iv after 165 mins by microPET; settings: in vivo, 2.75 h; in short: as §1
[20] = Drug level in normal rhesus monkey frontal cortex assessed as standard uptake value at 96.3 MBq, iv after 32.5 mins by microPET; settings: in vivo
[21] = Drug level in normal rhesus monkey frontal cortex assessed as standard uptake value at 96.3 MBq, iv after 42.5 mins by microPET; settings: in vivo
[22] = Drug level in normal rhesus monkey frontal cortex assessed as standard uptake value at 96.3 MBq, iv after 125 mins by microPET; settings: in vivo
[23] = Drug level in normal rhesus monkey pons assessed as standard uptake value at 109.4 MBq, iv after 47.5 mins by microPET; settings: in vivo
[24] = Drug level in normal rhesus monkey pons assessed as standard uptake value at 109.4 MBq, iv after 117 mins by microPET; settings: in vivo, 1.95 h
[25] = Drug level in normal rhesus monkey cerebellum assessed as standard uptake value at 109.4 MBq, iv after 81 mins by microPET; settings: in vivo, 1.35 h
[26] = Drug level in normal rhesus monkey frontal cortex assessed as standard uptake value at 109.4 MBq, iv after 81 mins by microPET; settings: in vivo, 1.35 h
[27] = Drug level in normal rhesus monkey white matter assessed as standard uptake value at 109.4 MBq, iv after 52.5 mins by microPET; settings: in vivo, 0.875 h
[28] = Drug level in normal rhesus monkey white matter assessed as standard uptake value at 109.4 MBq, iv after 75 mins by microPET; settings: in vivo, 1.25 h
[29] = Drug level in normal rhesus monkey parietal cortex assessed as standard uptake value at 109.4 MBq, iv after 117 mins by microPET; settings: in vivo, 1.95 h
[30] = Drug level in normal rhesus monkey parietal cortex assessed as standard uptake value at 109.4 MBq, iv after 123 mins by microPET; settings: in vivo, 2.05 h
[31] = Drug level in normal rhesus monkey cerebellum assessed as standard uptake value at 152.9 MBq, iv after 2.5 mins by microPET; settings: in vivo
In short: (§3)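 One normal rhesus monkey received each tracer via the vena saphena, with 1 day between injections. Dynamic μPET ran 180 min for 18F tracers (5×60 s, 5×120 s, 9×300 s, 12×600 s) and 90 min for the 11C tracer (5×60 s, 5×120 s, 9×300 s, 3×600 s). Filtered back-projection reconstruction (RAMP filter) was used. Time-activity curves were drawn to give regional SUV.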

[32] = Drug level in normal rhesus monkey cerebellum assessed as standard uptake value at 152.9 MBq, iv after 65 mins by microPET; settings: in vivo; in short: as §3
[33] = Drug level in normal rhesus monkey white matter assessed as standard uptake value at 152.9 MBq, iv after 22.5 mins by microPET; settings: in vivo, 0.375 h
[34] = Drug level in normal rhesus monkey thalamus assessed as standard uptake value at 152.9 MBq, iv after 2.5 mins by microPET; settings: in vivo
[35] = Drug level in normal rhesus monkey thalamus assessed as standard uptake value at 152.9 MBq, iv after 4.5 mins by microPET; settings: in vivo, 0.075 h
[36] = Drug level in normal rhesus monkey thalamus assessed as standard uptake value at 152.9 MBq, iv after 57.5 mins by microPET; settings: in vivo
[37] = Drug level in normal rhesus monkey parietal cortex assessed as standard uptake value at 152.9 MBq, iv after 32.5 mins by microPET; settings: in vivo

SUV [1]: 4.164
SUV [2]: 5.471
SUV [3]: 3.575
SUV [4]: 2.565
SUV [5]: 2.528
SUV [6]: 3.799
SUV [7]: 4.226
SUV [8]: 2.705
SUV [9]: 1.715
SUV [10]: 5.813
SUV [11]: 5.988
Structure (SMILES): CNc1ccc2nc(-c3ccc([18F])cc3)sc2c1

SUV [12]: 1.3
SUV [13]: 1.55
SUV [14]: 2.33
SUV [15]: 2.08
SUV [16]: 1.78
SUV [17]: 1.84
SUV [18]: 1.95
SUV [19]: 0.79
SUV [20]: 2.14
SUV [21]: 1.96
SUV [22]: 1.54
Structure (SMILES): CN(C)c1ccc2nc(-c3ccc([18F])cc3)sc2c1

SUV [23]: 4.7
SUV [24]: 4.76
SUV [25]: 2.87
SUV [26]: 4.41
SUV [27]: 3.54
SUV [28]: 3.63
SUV [29]: 3.51
SUV [30]: 3.56
Structure (SMILES): Nc1ccc2nc(-c3ccc([18F])cc3)sc2c1

SUV [31]: 1.545
SUV [32]: 0.723
SUV [33]: 1.229
SUV [34]: 1.195
SUV [35]: 2.075
SUV [36]: 0.88
SUV [37]: 1.081
Structure (SMILES): [11CH3]Nc1ccc(-c2nc3ccc(O)cc3s2)cc1 [PITTSBURGH COMPOUND B]
